Columns and labels:
TMV [1] = test: TMV–TBPT25-FITC ELISA; format: binding, Tobacco mosaic virus; details: varying TMV coated on plates; Figure S5
TMGMV = test: Cross-reactivity ELISA, TMGMV; format: binding, tobacco mild green mosaic virus; details: conclusion
Outline: (§1)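 Wells coated with 10 µg virus or VLP in 0.1 M bicarbonate, pH 8.6, overnight at 4 °C, then blocked with 5% BSA for 1 h at RT. 10^9 pfu phage in 5% BSA were added for 1 h, followed by 0.5% TBST washes. Detection used HRP anti-M13 (1:500, 1 h) and TMB for 10 min in the dark, read at 370 nm. Controls were empty M13KE phage and BSA-coated wells.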

CPMV = test: Cross-reactivity ELISA, CPMV; format: binding, cowpea mosaic virus; details: conclusion
Outline: as §1

TMV [2] = test: ELISA with biotinylated peptide on streptavidin plates; format: binding, Tobacco mosaic virus; details: CPMV-specific vs TMV-specific biotinylated peptide, Figure S3
Outline: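 0.1 µg biotinylated peptide was bound to streptavidin-coated plates for 1 h at RT; control wells received 5% BSA without peptide. Plates were blocked with 5% BSA, then 10 µg TMV was added for 1 h. Detection used rabbit anti-TMV polyclonal (1:1000, 1 h), then HRP goat anti-rabbit (1:10,000, 1 h), then TMB for 5–10 min. Reactions were stopped with 2 M H₂SO₄ and read at 450 nm.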

BSA = test: Off-target binding to blocking agent BSA; set-up: species or system bovine
[3] = target: T1, tobacco mild green mosaic virus particles (tobacco mild green mosaic virus, UniProt P03579 1-159); test: ELISA
T1 sequence: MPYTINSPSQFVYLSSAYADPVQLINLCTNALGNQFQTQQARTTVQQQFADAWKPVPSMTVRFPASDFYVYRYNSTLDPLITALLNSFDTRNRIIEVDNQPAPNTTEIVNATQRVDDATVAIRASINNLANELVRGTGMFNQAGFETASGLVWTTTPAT

## H2N-GHRCRGGVCYKKKGGGSK/FITC/-CO2H [TBPT25-FITC]
TMV [1]
  concentration dependence of binding: the more TMV coated onto the plates, the higher signal

## H-GHRCRGGVCYKK-OH (cysteine pairing not given here) [TBPT25]
TMGMV
  off-target binding to TMGMV: Some off-target binding
CPMV
  off-target binding to CPMV: Some off-target binding
TMV [2]
  TMV binding, random peptide comparison: TMV binding to the TMV-specific TBPT25 was confirmed
BSA
  off-target binding to BSA: Some off-target binding

## GHRCRGGVCYKK (designed binder) [monoclonal phage T25 (M13 phage displaying [residues removed])]
[3]
  fold less binding than to TMV: 1.2 fold

Reference: PMC9262120 (Chembiochem : a European journal of chemical biology, 2022)
